{
  "source": "paper PMC5472421",
  "about": "(Drug Design, Development and Therapy, 2017)",
  "key": {"[1]": {"assay_type": "in vivo, rat", "settings": "4 h after oral DFP-11207 53.4 mg/kg", "procedure,_shortened": "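AZ521 xenograft-bearing nude rats received 53.4 mg/kg (75 μmol/kg) test compound orally and were killed at 1, 2, 4, 8 and 12 h. Serum, small intestine and tumour were taken. Tissues were homogenised in 10 mM potassium phosphate-buffered saline (pH 7.2) and spun at 9,000× g for 30 min. Supernatants were extracted with 4 volumes of ethyl acetate, dried at 40°C, redissolved, and assayed for CTA and 5-FU by HPLC.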"}, "CoLo320DM cells": {"tested_on": "CoLo320DM cells", "assay_type": "cell-based, human", "settings": "1-100 µM, 1 µM [6-3H] 5-FU, 37°C, 45 min", "procedure,_shortened": "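CoLo320DM cells in RPMI-1640 were incubated at 37°C for 45 min with 1 μM [6-3H]5-FU (37 kBq), alone or with 1–100 μM test compound or CTA. Acid was added and the mixture centrifuged. The neutralised acid-soluble fraction was run on silica TLC and the FUMP spot counted. RNA-incorporated label in the precipitate was extracted by the Schneider method. Results are means of duplicate assays.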"}, "[2]": {"biological_target": "T1, orotate phosphoribosyltransferase (OPRT) (Homo sapiens, UniProt P11172)", "T1 sequence (P11172 1-480)": "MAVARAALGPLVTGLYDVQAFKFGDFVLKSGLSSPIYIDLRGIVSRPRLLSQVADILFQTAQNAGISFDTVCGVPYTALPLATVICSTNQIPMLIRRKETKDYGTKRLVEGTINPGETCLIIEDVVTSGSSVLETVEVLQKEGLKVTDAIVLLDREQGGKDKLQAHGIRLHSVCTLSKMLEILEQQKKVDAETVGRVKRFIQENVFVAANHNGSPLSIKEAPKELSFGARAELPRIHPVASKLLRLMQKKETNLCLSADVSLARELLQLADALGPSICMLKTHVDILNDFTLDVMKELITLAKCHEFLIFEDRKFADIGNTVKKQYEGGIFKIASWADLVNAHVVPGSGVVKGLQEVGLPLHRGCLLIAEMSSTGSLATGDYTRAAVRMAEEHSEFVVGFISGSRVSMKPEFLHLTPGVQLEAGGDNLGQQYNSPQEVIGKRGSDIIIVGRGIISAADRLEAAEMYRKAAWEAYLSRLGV", "settings": "cited from earlier work"}, "[3]": {"assay": "Conversion of EM-FU to 5-FU by human liver microsomes", "assay_type": "in vitro ADME", "settings": "1 mM, 60 min", "procedure,_shortened": "(§1)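 EM-FU (1 mM) was incubated for 60 min with liver microsomes (0.85 mg protein) from each species, with tegafur as positive control. 5-FU formed was quantified by HPLC. Assays were run in triplicate and reported as mean ± SD.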"}, "[4]": {"assay": "Conversion of EM-FU to 5-FU by rat liver microsomes", "assay_type": "in vitro ADME", "settings": "1 mM, 60 min", "procedure,_shortened": "as §1"}, "[5]": {"assay_type": "in vitro ADME", "settings": "rat serum, liver and small intestine homogenates", "procedure,_shortened": "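Test compound (1 mM) was incubated at 37°C with rat serum or 20% (w/v) liver or small-intestine homogenates for 10, 20, 30 and 60 min. Reactions were stopped with 10% TCA and spun at 3,000× g for 10 min. Supernatants were neutralised with 2 M KOH, and EM-FU, CDHP, CTA and 5-FU were measured by HPLC. Results are means of duplicate assays.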"}, "[6]": {"assay": "Conversion of EM-FU to 5-FU by monkey liver microsomes", "assay_type": "in vitro ADME", "settings": "1 mM, 60 min", "procedure,_shortened": "as §1"}, "[7]": {"assay": "Conversion of EM-FU to 5-FU by dog liver microsomes", "assay_type": "in vitro ADME", "settings": "1 mM, 60 min", "procedure,_shortened": "as §1"}, "[8]": {"tested_on": "CYP1A2, CYP2A6, CYP2E1, CYP3A4", "assay_type": "in vitro ADME", "settings": "100 µM inhibitor; EM-FU 1 mM; human liver microsomes"}},
  "data": [
    {"compound": "O=c1[nH]cc(F)c(=O)[nH]1", "note": "[5-FU, 5-Fluorouracil]", "values": [
      {"measurement": "5-FU level in small intestine compared with CTA", "setting": "[1]", "value": "almost equal level"},
      {"measurement": "5-FU levels in blood and tumor compared with CTA", "setting": "[1]", "value": "much higher than CTA"}
    ]},
    {"compound": "O=C(O)c1cc(O)nc(O)c1", "note": "[CTA, citrazinic acid]", "values": [
      {"measurement": "Inhibition of incorporation of 5-FU into RNA", "setting": "CoLo320DM cells", "value": "did not inhibit"},
      {"measurement": "Inhibition of intracellular phosphorylation of 5-FU", "setting": "CoLo320DM cells", "value": "did not inhibit"},
      {"measurement": "Inhibition of OPRT activity (5-FU phosphorylation) in cell-free tumor extract", "setting": "[2]", "value": "strongly inhibit"}
    ]},
    {"compound": "CCOCn1cc(F)c(=O)[nH]c1=O", "note": "[EM-FU, 1-ethoxymethyl-5-fluorouracil]", "values": [
      {"measurement": "Conversion rate of EM-FU to 5-FU", "setting": "[3]", "value": "30 to 60", "unit": "pmol/min/mg"},
      {"measurement": "Conversion rate of EM-FU to 5-FU", "setting": "[4]", "value": "30 to 60", "unit": "pmol/min/mg"},
      {"measurement": "Production of 5-FU from EM-FU by this enzymatic reaction", "setting": "[5]", "value": "not produced"},
      {"measurement": "Conversion rate of EM-FU to 5-FU", "setting": "[6]", "value": "30 to 60", "unit": "pmol/min/mg"},
      {"measurement": "Conversion rate of EM-FU to 5-FU", "setting": "[7]", "value": "lowest conversion rate"}
    ]},
    {"compound": "O=c1ccc2ccccc2o1", "note": "[coumarin]", "values": [
      {"measurement": "Inhibition of the conversion of EM-FU to 5-FU", "setting": "[8]", "value": "strongly inhibited"}
    ]},
    {"compound": "O=[N+]([O-])c1ccc(O)cc1", "note": "[p-nitrophenol]", "values": [
      {"measurement": "Inhibition of the conversion of EM-FU to 5-FU", "setting": "[8]", "value": "strongly inhibited"}
    ]},
    {"compound": "O=c1cc(-c2ccccc2)oc2c1ccc1ccccc12", "note": "[α-naphthoflavone]", "values": [
      {"measurement": "Inhibition of the conversion of EM-FU to 5-FU", "setting": "[8]", "value": "strongly inhibited"}
    ]},
    {"compound": "toleandomycin", "values": [
      {"measurement": "Inhibition of the conversion of EM-FU to 5-FU", "setting": "[8]", "value": "strongly inhibited"}
    ]}
  ]
}
